# Hits are enriched below; roughly 10% of the tested compounds scored in any of these assays.
# WT yeast gro inh: growth inhibition of WT yeast, mitochondrial fusion screen; mitochondrial fusion phenotypic screen, WT strain; inhibition, % at 10 µM; actives 2.1% (n = 190,000); in the data active = inhibition above about 58%; tested in S. cerevisiae
# Diaph act CS: activates diaphorase or chemically reduces, flagging diaphorase assay artifacts. Diaphorase/resazurin coupled assay, resorufin fluorescence, 16 min; hits give high values; 1 = vehicle wells, 0 = NADH-free wells. activation factor at 20 µM. actives 0.005% (n = 190,000). AID 1229;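 active = diaphorase activity raised at least twofold by the compound at 20 µM; inactive = activation factor below 2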
#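 Test system: Clostridium kluyveri diaphorase, purified enzyme; input: enzyme 0.07 U/mL final; buffer or medium: 50 mM HEPES pH 7.4 with 4.542 mM MgCl2, 0.005% Tween 20; also added: 0.114 mM NADH and 0.1 mM resazurin, final amounts; schedule: 16 min enzyme reaction, ambient temperature; technique: fluorescence of resorufin, 544 nm excitation, 590 nm emission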
# L major viab: inhibitors of Leishmania major promastigote growth; Leishmania major promastigotes, resazurin fluorescence viability; inhibition, % at 10 µM; actives 9% (n = 200,000); AID 1063; in the data active = inhibition above about 50%;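 note: promastigotes grown with compound for 44 hours at 28 °C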
# PMI act hi M6P: PMI (human) activation, high substrate | P34949 | coupled PMI enzyme assay, resazurin fluorescence, 20 min; hits give high values; 1 = untreated enzyme, 0 = substrate-free blank | activation factor at 20 µM | actives 0.34% (n = 190,000);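 active = activation factor of 2 or more at 20 µM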
# Target sequence (P34949 whole entry, looked up): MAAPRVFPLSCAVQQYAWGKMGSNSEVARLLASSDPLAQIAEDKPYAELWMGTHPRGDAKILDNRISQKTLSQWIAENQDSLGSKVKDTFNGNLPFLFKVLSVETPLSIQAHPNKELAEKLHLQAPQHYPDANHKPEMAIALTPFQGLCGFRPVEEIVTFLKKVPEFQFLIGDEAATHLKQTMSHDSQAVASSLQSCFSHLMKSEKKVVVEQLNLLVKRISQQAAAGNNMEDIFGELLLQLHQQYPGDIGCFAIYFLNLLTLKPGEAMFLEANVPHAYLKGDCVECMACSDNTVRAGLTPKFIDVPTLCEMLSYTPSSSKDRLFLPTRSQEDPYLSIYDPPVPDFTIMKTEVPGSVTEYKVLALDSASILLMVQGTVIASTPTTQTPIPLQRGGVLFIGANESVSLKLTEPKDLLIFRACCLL
#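 Technique: Diaphorase-driven resazurin-to-resorufin fluorescence, excitation 544, emission 590 nm | Assay system: Human PMI in coupled enzyme assay | Times: Enzyme reaction with compound 20 min at room temperature | Medium: HEPES-buffered pH 7.4 with magnesium and detergent | Reagent: Mannose-6-phosphate 1.0 mM (near-saturating) plus 0.22 mM NADP+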
# PMI activator: activators of human phosphomannose isomerase; P34949; purified human PMI, coupled resazurin fluorescence, 20 min; hits give high values; 1 = vehicle control, 0 substrate-free wells; activation factor at 20 µM; actives 0.005% (n = 190,000); AID 1214;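 active = activation factor of 2 or more at 20 µM, relative to plate controls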
# Lmaj promast 1uM: blocks Leishmania major promastigote growth at 1 uM, repeat screen; shares compounds with L major viab; L. major promastigote growth, resazurin fluorescence, 48 h; inhibition, % at 1 µM; actives 13% (n = 1,100); AID 1258;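 active = inhibition above about 50% in both repeat tests, limit read from the data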
# * hit, by the source's call; · = not tested or not shown.
SMILES,WT yeast gro inh,Diaph act CS,L major viab,PMI act hi M6P,PMI activator,Lmaj promast 1uM
COc1ccc(C2(C)NC(=O)N(CC(=O)Nc3ccc(S(=O)(=O)N4CCCC4)cc3)C2=O)cc1 (stereo not given),3.2,0.8,4.1,1,1,·
CC(C)Cn1c(N)c(C(=O)CSc2ccccc2)c(=O)n(C)c1=O,-5.2,0.9,51.2*,1,1,-5.5
COc1ccc(C(=O)C(CN2CCOCC2)c2ccccc2)cc1F (stereo not given),61.4*,0.9,100.5*,1.1,1,85.7*
Cc1nc2c(-c3ccc(Cl)cc3)c(C)[nH]n2c(=O)c1Cc1ccccc1,2.6,0.8,99.5*,1.1,0.9,-6.2
O=C(O)Cc1ccc2sc(-c3ccccc3)nc2c1,39.6,0.8,72.0*,0.9,1,-5.7
Cn1nc(-c2ccc(Cl)cc2)c2cc(C(=O)NCC3CCCO3)sc21 (stereo not given),-3.4,0.7,3.8,0.9,0.8,·
CC(=O)C1=C(O)C(=O)N(c2cccc(C(=O)O)c2)C1c1ccc(F)cc1 (stereo not given),-14.6,1,-4.0,1.1,1.1,·
Cc1cc(C)c(NS(=O)(=O)c2ccc(NC(=O)CCC(=O)O)cc2)c(C)c1,-0.5,0.9,2.8,1.2,1.1,·
CNCCC(Oc1ccc(C(F)(F)F)cc1)c1ccccc1 (stereo not given),18.1,1,89.9*,1.1,1,-19.5
NS(=O)(=O)c1ccc(CCNC(=O)/C=C/c2ccc([N+](=O)[O-])cc2)cc1,10.1,0.9,9.2,1.2,1.2,·
CCC(CC)NCC(O)COc1ccc(Br)cc1 (stereo not given),14.8,0.9,66.2*,1.1,1.1,5.8
Nc1c(-c2ccccc2)c(CN2CCOCC2)nn1-c1ccc(C(=O)O)cc1,-1.0,1,65.7*,1,1.1,-5.9
O=C(c1ccc(-c2ccccc2)cc1)C1CCCN(C(=O)c2ccncc2)C1 (stereo not given),28.1,·,16.6,·,·,·
CCOC(=O)/C(=C/c1c(C)n(C)c2ccc([N+](=O)[O-])cc12)C(C)=O,-9.5,1,83.1*,1,1,21.9
COc1ccc(C2CC(c3ccccc3)=NN2C(=O)COC(=O)c2cccnc2)cc1 (stereo not given),47.1,1,9.8,1.1,1,·
CCCN(CCC)c1nc2ccccc2n2c(C)nnc12,21.5,0.8,82.1*,0.9,0.9,-9.1
CCOc1cc(S(=O)(=O)NCc2ccncc2)c(C)cc1C,4.6,0.9,13.9,1,0.9,·
CCOC(=O)c1ccc(NC(=S)N2CCSC2c2ccc(Cl)cc2)cc1 (stereo not given),59.8*,0.8,60.4*,0.8,0.8,-10.6
COc1ccc(CN(C(=S)Nc2ccccc2)C2CC(=O)N(c3ccc(Cl)cc3)C2=O)cc1 (stereo not given),2.1,0.8,99.1*,0.8,0.8,2.4
Cc1cccc(-n2c(=S)[nH]c3sc4c(c3c2=O)CCc2ccccc2-4)c1,26.9,0.3,-1.0,0.2,0.2,·
CC(C)CCN(C)c1ccc(/C=N/n2cnnc2)cc1,31.2,0.9,82.0*,1.1,1,-0.5
O=C(c1cc(COc2c(F)cccc2F)on1)N1CCc2ccccc2C1,40.7,·,-6.7,·,·,·
Cc1ccc2nc(NC(=O)C3CCN(S(=O)(=O)c4cccc5nsnc45)CC3)sc2c1,38.8,0.7,28.4,0.8,0.8,·
CCOC(=O)c1sc(=S)sc1SCc1cccc(C(F)(F)F)c1,21.1,0.9,61.4*,1,0.9,-11.3
CCOC(=O)c1c(NC(=O)Cn2cnc([N+](=O)[O-])n2)sc(C)c1C,-31.4,1,52.5*,1,1,-4.1
SMILES,WT yeast gro inh,Diaph act CS,L major viab,PMI act hi M6P,PMI activator,Lmaj promast 1uM
COc1cccc(C2CC(c3ccc(NS(C)(=O)=O)cc3)=NN2C(=O)c2ccccc2)c1OC (stereo not given),9.5,0.7,16.3,1,1.1,·
Cc1ccc(NC(=O)C(=O)NCCN2CCN(S(C)(=O)=O)CC2)cc1C,2.9,1.1,0.1,1,1,·
Clc1ccc(-c2nnc(-c3ccco3)nc2N2CCCCC2)cc1,66.4*,0.9,64.4*,0.9,1.1,25.2
COC(=O)c1c(C)[nH]c(C)c1-c1cccc([N+](=O)[O-])c1,52.5,0.9,20.6,1,1,·
CN(C)S(=O)(=O)c1cccc(-c2cn3cc(Cl)ccc3n2)c1,10.1,0.9,99.2*,1.1,1.1,-8.7
Cc1ccc(S(=O)(=O)Cn2nnnc2CN(Cc2ccco2)CC2CCCO2)cc1 (stereo not given),3.8,0.8,53.0*,0.9,0.9,-5.6
CCCOP(=O)(OCCC)c1c([N+](=O)[O-])cc(C(F)(F)F)cc1[N+](=O)[O-],10.5,0.9,53.6*,1.3,1.2,0.6
COc1cc(-c2nc(=S)[nH][nH]2)cc(OC)c1OC,-13.2,0.8,-2.9,0.9,0.5,·
COc1ccccc1-n1cnc2c(c1=O)c1nc3ccccc3nc1n2-c1ccc(C)c(C)c1,22.8,0.8,97.5*,1.1,1,96.6*
CCOC(=O)C1CCN(S(=O)(=O)c2ccc(C(C)(C)C)cc2)CC1,-3.2,0.9,-6.0,0.9,0.9,·
CC(C)N1CC2=C(OC(N)=C(C#N)C2c2cccnc2)/C(=C/c2cccnc2)C1 (stereo not given),-8.2,0.8,7.9,0.6,1,·
C=CCS(=O)(=O)c1nc2ccccc2s1,-8.1,1.2,100.5*,1.1,1.2,10.1
COc1ccc(CNC(=S)Nc2ccc3nc(N4CCN(C)CC4)cc(C)c3c2)cc1,14.3,1.1,19.3,0.9,1,·
Cc1ccc(Cn2ncc3c(N4CCOCC4)ncnc32)cc1,-0.7,1,-4.9,1,1.1,·
Cc1ccc(OCC(O)CN2CCN(CC(O)COc3ccc(C)cc3)CC2)cc1 (stereo not given),2.8,1,57.0*,1,1,-6.5
Cc1ccc(-n2nc(-c3cccs3)cc2C(=O)NCC2CCCO2)c(C)c1 (stereo not given),15.2,0.8,92.1*,1,0.9,-4.1
Cc1sc(N)c(C#N)c1C,18.0,0.9,51.4*,1.2,1.2,-19.3
O=C(Nc1cccc(Cl)c1)Nc1cccc(Cl)c1,-12.3,0.8,-3.0,1,0.9,·
C=CCN1C(c2cccc(C(F)(F)F)c2)=CS/C1=C(/C#N)c1nnc(N2CCOCC2)n1-c1ccccc1,-76.3,0.9,43.4,1.2,1.1,·
COCCNC(=O)/C(C#N)=C/c1ccc(OCc2ccccc2)cc1,-1.4,0.7,24.4,0.8,0.8,·
CCNC(=S)N(Cc1c(C)noc1C)c1ccccc1,-13.3,0.8,50.9*,0.9,0.9,-5.5
CC(Sc1ccccc1)C(=O)NN=C1CCN(C)CC1 (stereo not given),9.5,1,-5.3,1.1,1.1,·
COc1ccc2c(=O)c3c(=O)n(Cc4ccco4)c(-c4ccco4)nc3oc2c1,4.6,0.5,43.0,0.9,0.9,·
